The record followed here is ChEMBL document CHEMBL4000190, “Novel trifluoromethylated 9-amino-3,4-dihydroacridin-1(2H)-ones act as covalent poisons of human topoisomerase IIα” (Bioorg Med Chem Lett, 2017).

The target of assay [1] is DNA topoisomerase 2-alpha (Homo sapiens) (UniProt P11388). Kind of assay: Poison activity at recombinant human topoisomerase-2alpha expressed in Saccharomyces cerevisiae JEL1 harboring topoisomerase1 deletion mutant assessed as increase in double stranded DNA cleavage at 1 mM using supercoiled pBR322 DNA as substrate in presence of reducing agent DTT measured after 6 mins by ethidium bromide staining based agarose gel electrophoresis. The procedure, abridged:
(§1)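 Topoisomerase IIα DNA cleavage with 1 mM compound, run without and with 0.5 mM DTT. Controls are no-compound and 50 µM reactions. Mean ± standard deviation of at least three independent experiments.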

For assay [2] the target is unchanged. As to the kind of experiment: Poison activity at recombinant human topoisomerase-2alpha expressed in Saccharomyces cerevisiae JEL1 harboring topoisomerase1 deletion mutant assessed as increase in double stranded DNA cleavage up to 1000 uM using supercoiled pBR322 DNA as substrate measured after 6 mins by ethidium bromide staining based agarose gel electrophoresis relative to control. The procedure, abridged:
(§2)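 Enhancement of topoisomerase IIα-mediated double-stranded cleavage of negatively supercoiled DNA, measured over a compound concentration range. Cleavage is expressed relative to the baseline of enzyme without compound.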

For assay [3] the target is unchanged. Kind of assay: Poison activity at recombinant human topoisomerase-2alpha catalytic domain (431 to 1193 residues) assessed as increase in double stranded DNA cleavage at 1 mM using supercoiled pBR322 DNA as substrate measured after 6 mins by ethidium bromide staining based agarose gel electrophoresis. The procedure, abridged: (§3)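 Double-stranded DNA cleavage by full-length topoisomerase IIα and by the catalytic core (lacking N- and C-terminal domains), run in parallel. Compounds at 1 mM; controls at 50 µM; a no-compound baseline is included. Mean ± SD of ≥3 independent experiments.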

The species entered for assay [4] is Bos taurus. Kind of assay: Activity at calf thymus DNA topoisomerase-1 assessed as DNA intercalation by measuring band shift at 1 mM using pBR322 DNA as substrate measured after 15 mins by ethidium bromide staining based agarose gel electrophoresis relative to control. The procedure, abridged:
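Topoisomerase I relaxation of negatively supercoiled DNA in the presence of compound. Intercalation is read as a shift of topoisomer bands toward the supercoiled position. Controls are DNA alone and DNA plus topoisomerase I without compound. Gel representative of three independent experiments.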

For assay [5], the target named is DNA topoisomerase 2-alpha (Homo sapiens) (UniProt P11388). As to the kind of experiment: Inhibition of recombinant human topoisomerase-2alpha mediated DNA ligation expressed in Saccharomyces cerevisiae JEL1 harboring topoisomerase1 deletion mutant at 1 mM measured after 6 mins by ethidium bromide staining based agarose gel electrophoresis. The procedure, abridged: (§4)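 Topoisomerase IIα-mediated DNA ligation measured with or without 1 mM compound; controls at 50 µM. Mean ± standard deviation of at least three independent experiments.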
Sequence of DNA topoisomerase 2-alpha (Homo sapiens) (P11388 whole entry): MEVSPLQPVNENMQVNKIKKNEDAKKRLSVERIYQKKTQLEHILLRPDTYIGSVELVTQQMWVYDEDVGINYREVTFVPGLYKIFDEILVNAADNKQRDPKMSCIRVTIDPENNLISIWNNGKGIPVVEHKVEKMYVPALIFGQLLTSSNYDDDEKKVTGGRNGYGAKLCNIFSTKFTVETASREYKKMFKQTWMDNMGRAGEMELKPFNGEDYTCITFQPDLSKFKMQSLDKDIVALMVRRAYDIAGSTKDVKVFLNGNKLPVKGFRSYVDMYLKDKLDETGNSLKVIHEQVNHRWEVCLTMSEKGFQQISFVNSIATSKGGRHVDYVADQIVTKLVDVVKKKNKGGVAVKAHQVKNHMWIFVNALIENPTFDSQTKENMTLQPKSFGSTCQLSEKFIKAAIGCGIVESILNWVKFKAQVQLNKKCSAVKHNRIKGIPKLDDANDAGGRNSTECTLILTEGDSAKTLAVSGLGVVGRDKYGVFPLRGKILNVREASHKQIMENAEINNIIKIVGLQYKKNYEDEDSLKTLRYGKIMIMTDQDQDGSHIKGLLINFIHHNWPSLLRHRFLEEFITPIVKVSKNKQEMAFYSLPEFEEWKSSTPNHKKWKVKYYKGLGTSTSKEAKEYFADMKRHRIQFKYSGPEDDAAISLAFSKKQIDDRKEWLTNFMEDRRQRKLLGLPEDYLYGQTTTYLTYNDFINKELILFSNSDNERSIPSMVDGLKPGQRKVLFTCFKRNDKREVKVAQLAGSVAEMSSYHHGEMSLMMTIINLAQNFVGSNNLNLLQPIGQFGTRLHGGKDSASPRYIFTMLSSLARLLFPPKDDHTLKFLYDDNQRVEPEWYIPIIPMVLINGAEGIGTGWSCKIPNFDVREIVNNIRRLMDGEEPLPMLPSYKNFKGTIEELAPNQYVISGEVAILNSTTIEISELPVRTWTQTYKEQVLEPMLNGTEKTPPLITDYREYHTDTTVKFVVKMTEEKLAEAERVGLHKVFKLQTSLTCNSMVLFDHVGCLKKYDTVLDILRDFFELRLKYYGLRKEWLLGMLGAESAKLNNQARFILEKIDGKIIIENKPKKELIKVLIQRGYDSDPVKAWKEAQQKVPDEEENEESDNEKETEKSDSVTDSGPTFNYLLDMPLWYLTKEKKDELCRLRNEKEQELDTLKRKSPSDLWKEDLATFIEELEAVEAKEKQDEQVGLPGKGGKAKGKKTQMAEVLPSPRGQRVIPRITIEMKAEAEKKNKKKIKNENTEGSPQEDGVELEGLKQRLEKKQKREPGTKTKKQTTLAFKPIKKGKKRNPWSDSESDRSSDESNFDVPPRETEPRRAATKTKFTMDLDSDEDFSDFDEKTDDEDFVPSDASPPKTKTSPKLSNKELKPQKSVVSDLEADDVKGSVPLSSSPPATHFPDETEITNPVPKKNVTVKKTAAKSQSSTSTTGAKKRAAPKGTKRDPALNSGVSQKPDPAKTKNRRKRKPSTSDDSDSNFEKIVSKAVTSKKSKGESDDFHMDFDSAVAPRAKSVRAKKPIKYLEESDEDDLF

The target is the same in assay [6]. Kind of assay: Poison activity at recombinant human topoisomerase-2alpha expressed in Saccharomyces cerevisiae JEL1 harboring topoisomerase1 deletion mutant assessed as concentration required to triple the level of DNA cleavage complex relative to basal level using supercoiled pBR322 DNA as substrate measured after 6 mins by ethidium bromide staining based agarose gel electrophoresis. The essentials: as §2

Assay [7] has the same target. As to the kind of experiment: Poison activity at recombinant human topoisomerase-2alpha expressed in Saccharomyces cerevisiae JEL1 harboring topoisomerase1 deletion mutant assessed as increase in double stranded DNA cleavage at 1 mM using supercoiled pBR322 DNA as substrate preincubated for 1 to 5 mins followed by substrate addition measured after 6 mins by ethidium bromide staining based agarose gel electrophoresis. The essentials:
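Topoisomerase IIα was preincubated with 1 mM compound for 1–5 min, then the cleavage reaction was started by adding DNA. Cleavage was followed against preincubation time.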

For assay [8] the target is unchanged. As to the kind of experiment: Poison activity at recombinant human topoisomerase-2alpha expressed in Saccharomyces cerevisiae JEL1 harboring topoisomerase1 deletion mutant assessed as double stranded DNA cleavage using supercoiled pBR322 DNA as substrate at 1000 uM measured after 6 mins by ethidium bromide staining based agarose gel electrophoresis relative to control. The procedure, abridged: as §2

For assay [9] the target is unchanged. Kind of assay: Inhibition of recombinant human topoisomerase-2alpha mediated DNA ligation expressed in Saccharomyces cerevisiae JEL1 harboring topoisomerase1 deletion mutant at 50 uM measured after 6 mins by ethidium bromide staining based agarose gel electrophoresis. The essentials: as §4
Assay [10] has the same target. Kind of assay: Poison activity at recombinant human topoisomerase-2alpha catalytic domain (431 to 1193 residues) assessed as increase in double stranded DNA cleavage at 50 uM using supercoiled pBR322 DNA as substrate measured after 6 mins by ethidium bromide staining based agarose gel electrophoresis. The procedure, abridged:
as §3

For assay [11] the target is unchanged. As to the kind of experiment: Poison activity at recombinant human topoisomerase-2alpha expressed in Saccharomyces cerevisiae JEL1 harboring topoisomerase1 deletion mutant assessed as increase in double stranded DNA cleavage at 50 uM using supercoiled pBR322 DNA as substrate in presence of reducing agent DTT measured after 6 mins by ethidium bromide staining based agarose gel electrophoresis. The essentials: as §1

SMILES strings stand for the structures. Active and inactive are the calls of the source. The calls are words filed in the database; no cut-off is given here.

Consider `Nc1c2c(nc3ccc(Cl)cc13)CC(C(F)(F)F)CC2=O` (stereo not given), for which the result in [1] and in assay [3] was inactive. Further, the fold change (FC) in assay [2] lay in the range of 5.5 to 8.5. Further, the result in assay [4] and in assay [7] was Active. Moreover, in [5], the inhibition entry is “inactive”. The Activity in [6] is 85 µM; in assay [8], below 35%.
As to `Nc1c2c(nc3ccc(Br)cc13)CC(C(F)(F)F)CC2=O` (stereo not given), the outcome in assay [1] and in assay [3] was inactive. Besides, the fold change (FC) in [2] fell in the range of 5.5 to 8.5. Moreover, the result in assay [4] and in assay [7] was Active. Moreover, the inhibition result in assay [5] is “inactive”. For the same compound, the Activity in assay [6] is 90 µM; in assay [8] it was below 35%.
Regarding `Nc1c2c(nc3ccc(F)cc13)CC(C(F)(F)F)CC2=O` (stereo not given), the result in [1] and in [3] was inactive. The fold change (FC) in [2] lay in the range of 5.5 to 8.5. Also, in assay [4], the outcome was Active. The inhibition result in assay [5] is “inactive”. The results for the Activity in [6] and in assay [8] were 520 µM and below 35%, respectively.
Consider `COc1cc([C@@H]2c3cc4c(cc3[C@@H](O[C@@H]3O[C@@H]5CO[C@@H](C)O[C@H]5[C@H](O)[C@H]3O)[C@H]3COC(=O)[C@H]23)OCO4)cc(OC)c1O`, for which, in assay [6], the Activity was 32 µM. For the same compound, the inhibition entry in assay [9] is “Active”.
On to `O=C1CC(C(F)(F)F)Cc2nc3ccccc3cc21` (stereo not given), for which the fold change (FC) in [2] lay in the range of 5.5 to 8.5. Besides, in assay [4], the result was Active. Further, the inhibition result in assay [5] was “inactive”. Moreover, the Activity in assay [6] was above 1000 µM.
As to `Nc1c2c(nc3ccccc13)CC(C(F)(F)F)CC2=O` (stereo not given), the outcome in assay [1] and in assay [3] was inactive. Further, the fold change (FC) in [2] fell in the range of 5.5 to 8.5. Moreover, the result in assay [4] and in assay [7] was Active. For the same compound, the inhibition result in assay [5] was “inactive”. The Activity in assay [6] is 155 µM.
Regarding `c1ccc2nc3ccccc3cc2c1`, the Activity in assay [6] is above 1000 µM.
Take `Cc1ccc2c(N)c3c(nc2c1)CC(C(F)(F)F)CC3=O` (stereo not given): the result in assay [1] and in [3] was inactive. Moreover, the result in assay [4] and in assay [7] was Active. Moreover, the inhibition entry in assay [5] was “inactive”. Moreover, the Activity in assay [6] is 800 µM.
For the compound `Nc1c2c(nc3ccc([N+](=O)[O-])cc13)CC(C(F)(F)F)CC2=O` (stereo not given), in assay [4], the outcome was Active. Also, the inhibition entry in assay [5] was “inactive”. Moreover, in [6], the Activity was above 1000 µM.
In the case of `COc1cc(NS(C)(=O)=O)ccc1Nc1c2ccccc2nc2ccccc12`, the result in assay [10] and in assay [11] was Active. Also, the Activity in assay [6] was 8.5 µM. Besides, the inhibition entry in assay [9] is “Active”.
